Results as given in ChEMBL document CHEMBL1127399, “4,7 beta-Dimethyl-4-azacholestan-3-one (MK-386) and related 4-azasteroids as selective inhibitors of human type 1 5 alpha-reductase” (J Med Chem, 1994).
Values belong to the compound of their own block, whether it stands above or below them.

Tests used:
[1] = target: T1, 3-oxo-5-alpha-steroid 4-dehydrogenase 2 (Homo sapiens, UniProt P31213); assay: Inhibition of type 2 steroid-5-alpha-reductase
T1 sequence (P31213 whole entry): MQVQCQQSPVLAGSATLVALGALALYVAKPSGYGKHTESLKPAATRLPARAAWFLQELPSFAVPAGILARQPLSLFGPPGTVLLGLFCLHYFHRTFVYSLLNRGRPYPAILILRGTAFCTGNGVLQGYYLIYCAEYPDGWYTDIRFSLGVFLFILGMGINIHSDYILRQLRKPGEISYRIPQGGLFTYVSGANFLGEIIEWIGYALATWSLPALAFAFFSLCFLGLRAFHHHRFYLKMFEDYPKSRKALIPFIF
In short: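 Baculovirus-expressed recombinant human type 2 5α-reductase preincubated 18 h at 4 °C with inhibitor (1–10 000 nM, serially diluted from ethanol) in 40 mM sodium citrate pH 5.5, 500 μM NADPH, 1 mM DTT, 1 mg/mL BSA. Conversion of [7-³H]testosterone to DHT monitored by HPLC. IC50 averaged over at least three determinations.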

[2] = target: T2, 3-oxo-5-alpha-steroid 4-dehydrogenase 1 (Homo sapiens, UniProt P18405); assay: Inhibition of type 1 steroid-5-alpha-reductase
T2 sequence (P18405 whole entry): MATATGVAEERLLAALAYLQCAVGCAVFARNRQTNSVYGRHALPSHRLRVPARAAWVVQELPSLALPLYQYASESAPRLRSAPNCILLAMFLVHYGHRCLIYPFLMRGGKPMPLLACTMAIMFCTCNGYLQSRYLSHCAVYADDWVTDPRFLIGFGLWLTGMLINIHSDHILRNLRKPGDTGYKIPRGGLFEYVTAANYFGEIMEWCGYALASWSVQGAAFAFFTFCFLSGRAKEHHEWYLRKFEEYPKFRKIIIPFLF
In short: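 Baculovirus-expressed recombinant human type 1 5α-reductase preincubated 18 h at 4 °C with inhibitor (0.1–1000 nM, serial dilutions from ethanol) in 40 mM sodium phosphate pH 7.0, 500 μM NADPH, 1 mM DTT, 1 mg/mL BSA. Reaction started with [7-³H]testosterone (final 0.3 μM) plus NADPH, 90 min at 37 °C; T and DHT separated by HPLC. IC50, mean of ≥3 determinations.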

Compound: CCC[C@H]1C=C2NC(=O)CC[C@]2(C)C2CC[C@]3(C)C(C(C)CCCC(C)C)CCC3C21 (stereo not given in full)
IC50 [1]: 713 nM
IC50 [2]: 58 nM

Compound: CC(C)CCCC(C)C1CCC2C3C(CC[C@]12C)[C@@]1(C)CCC(=O)NC1C[C@@H]3c1ccccc1 (stereo not given in full)
IC50 [1]: 443 nM
IC50 [2]: > 1000 nM

Compound: CC(C)CCCC(C)C1CCC2C3C(CC[C@]12C)[C@@]1(C)CCC(=O)N(C)C1=C[C@@H]3c1ccccc1 (stereo not given in full)
IC50 [1]: 2170 nM
IC50 [2]: > 1000 nM

Compound: CC(C)CCCC(C)C1CCC2C3C(CC[C@]12C)[C@@]1(C)C=CC(=O)NC1C[C@@H]3C (stereo not given in full)
IC50 [1]: 298 nM
IC50 [2]: 1.6 nM

Compound: CC(C)CCCC(C)C1CCC2C3C(CC[C@]12C)[C@@]1(C)C=CC(=O)N(C)C1C[C@@H]3C (stereo not given in full)
IC50 [1]: 125 nM
IC50 [2]: 2 nM

Compound: C[C@]12CCC3C(CNC4=CC(=O)CC[C@@]43C)C1CCC2C(=O)NC(c1ccccc1)c1ccccc1 (stereo not given in full)
IC50 [1]: < 0.1 nM
IC50 [2]: 186 nM

Compound: CC[C@H]1C=C2NC(=O)CC[C@]2(C)C2CC[C@]3(C)C(C(C)CCCC(C)C)CCC3C21 (stereo not given in full)
IC50 [1]: 1050 nM
IC50 [2]: 8.6 nM

Compound: CC(C)CCCC(C)C1CCC2C3C(CC[C@]12C)[C@@]1(C)CCC(=O)NC1=C[C@@H]3C (stereo not given in full)
IC50 [1]: 859 nM
IC50 [2]: 2.5 nM

Compound: CC(C)CCCC(C)C1CCC2C3CC=C4NC(=O)CC[C@]4(C)C3CC[C@]12C (stereo not given in full)
IC50 [2]: 19.1 nM

Compound: CC(C)CCCC(C)C1CCC2C3C(CC[C@]12C)[C@@]1(C)CCC(=O)NC1=C[C@@H]3c1ccccc1 (stereo not given in full)
IC50 [1]: 1340 nM
IC50 [2]: > 1000 nM

Compound: CN1C(=O)CC[C@@H]2c3ccc(Cl)cc3CC[C@H]21 [BEXLOSTERIDE]
IC50 [1]: 1750 nM
IC50 [2]: 8.6 nM

Compound: CC(C)(C)NC(=O)[C@H]1CC[C@H]2[C@@H]3CC=C4C=C(C(=O)O)CC[C@]4(C)[C@H]3CC[C@]12C [EPRISTERIDE]
IC50 [1]: 0.6 nM
IC50 [2]: > 1000 nM

Compound: CC(C)(C)NC(=O)[C@H]1CC[C@H]2[C@@H]3CC[C@H]4NC(=O)C=C[C@]4(C)[C@H]3CC[C@]12C [FINASTERIDE]
IC50 [1]: < 0.1 nM
IC50 [2]: 52 nM

Next, values leading:

IC50 [1]: 5.4 nM
IC50 [2]: 8.4 nM
Compound: CCC[C@H]1C=C2N(C)C(=O)CC[C@]2(C)C2CC[C@]3(C)C(C(C)CCCC(C)C)CCC3C21 (stereo not given in full)

IC50 [1]: 2120 nM
IC50 [2]: 9.5 nM
Compound: CC[C@H]1C=C2N(C)C(=O)CC[C@]2(C)C2CC[C@]3(C)C(C(C)CCCC(C)C)CCC3C21 (stereo not given in full)

IC50 [2]: 4.3 nM
Compound: CC(C)CCCC(C)C1CCC2C3CC=C4N(C)C(=O)CC[C@]4(C)C3CC[C@]12C (stereo not given in full)

IC50 [1]: 580 nM
IC50 [2]: 20 nM
Compound: CCC[C@H]1CC2N(C)C(=O)CC[C@]2(C)C2CC[C@]3(C)C(C(C)CCCC(C)C)CCC3C21 (stereo not given in full)

IC50 [1]: 330 nM
IC50 [2]: 5.7 nM
Compound: CC[C@H]1CC2N(C)C(=O)CC[C@]2(C)C2CC[C@]3(C)C(C(C)CCCC(C)C)CCC3C21 (stereo not given in full)

IC50 [1]: 1300 nM
IC50 [2]: 42 nM
Compound: C=CCN1C(=O)CC[C@]2(C)C3CC[C@]4(C)C(C(C)CCCC(C)C)CCC4C3[C@@H](C)CC12 (stereo not given in full)

IC50 [1]: 154 nM
IC50 [2]: 0.9 nM
Compound: CC(C)CCCC(C)[C@H]1CCC2C3C(CC[C@@]21C)[C@@]1(C)CCC(=O)N(C)C1C[C@@H]3C (stereo not given in full)

IC50 [2]: 5 nM
Compound: CC(C)CCCC(C)C1CCC2C3CCC4NC(=O)C=C[C@]4(C)C3CC[C@]12C (stereo not given in full)

IC50 [1]: 428 nM
IC50 [2]: 134 nM
Compound: CC(C)CCCC(C)C1CCC2C3C(CC[C@]12C)[C@@]1(C)CCC(=O)N(C)C1C[C@@H]3c1ccccc1 (stereo not given in full)

IC50 [1]: 218 nM
IC50 [2]: 1.7 nM
Compound: CC(C)CCCC(C)C1CCC2C3CCC4N(C)C(=O)CC[C@]4(C)C3CC[C@]12C (stereo not given in full)

IC50 [1]: 218 nM
IC50 [2]: 2.6 nM
Compound: CC(C)CCCC(C)C1CCC2C3CCC4NC(=O)CC[C@]4(C)C3CC[C@]12C (stereo not given in full)

IC50 [1]: 1390 nM
IC50 [2]: 3.3 nM
Compound: CCN1C(=O)CC[C@]2(C)C3CC[C@]4(C)C(C(C)CCCC(C)C)CCC4C3[C@@H](C)CC12 (stereo not given in full)

IC50 [1]: 280 nM
IC50 [2]: 2.7 nM
Compound: CC[C@H]1CC2NC(=O)CC[C@]2(C)C2CC[C@]3(C)C(C(C)CCCC(C)C)CCC3C21 (stereo not given in full)

IC50 [1]: 280 nM
IC50 [2]: 2.6 nM
Compound: CC(C)CCCC(C)C1CCC2C3C(CC[C@]12C)[C@@]1(C)CCC(=O)NC1C[C@@H]3C (stereo not given in full)

IC50 [1]: 1100 nM
IC50 [2]: 9.5 nM
Compound: CCC[C@H]1CC2NC(=O)CC[C@]2(C)C2CC[C@]3(C)C(C(C)CCCC(C)C)CCC3C21 (stereo not given in full)

IC50 [1]: 147 nM
IC50 [2]: 0.6 nM
Compound: CC(C)CCCC(C)C1CCC2C3C(CC[C@]12C)[C@@]1(C)CCC(=O)N(C)C1=C[C@@H]3C (stereo not given in full)
